Reference: ChEMBL document CHEMBL1122064, “Synthesis and biological evaluation of 17-[131I]iodo-9-telluraheptadecanoic acid, a potential imaging agent” (J Med Chem, 1982)

Assays:
Rattus norvegicus [1] = assay: Distribution of radioactivity in heart of Fischer 344 female rat after 2 min of intravenous administration; format: ADME, organism-based; conditions: in vivo
Method in brief: (§1)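 Female Fischer 344 rats (10-12 weeks, 170-200 g) with food and water ad libitum. The 131I-labelled fatty acid was taken up in ethanol, added dropwise to stirred 6% BSA at 40 °C (final ethanol 10%), filtered, and injected into a lateral tail vein under ether. Rats were CO2-anaesthetised and killed; organs were excised, rinsed, blotted, weighed and Ge(Li)-counted. Results are mean (range) % injected dose/g.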

Rattus norvegicus [2] = assay: Distribution of radioactivity in liver of Fischer 344 female rat after 4 of days intravenous administration; format: ADME, organism-based; conditions: in vivo
Method in brief: (§2)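 Female Fischer 344 rats, 10-12 weeks old, 170-200 g, fed ad libitum. The 131I-labelled fatty acid was dissolved in absolute ethanol, added dropwise to stirred 6% bovine serum albumin at 40 °C (final ethanol 10%), filtered, and injected into a lateral tail vein under ether anaesthesia. Organs were excised, rinsed, blotted and weighed, then counted by Ge(Li) analyzer as percent injected dose/g.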

Rattus norvegicus [3] = assay: Distribution of radioactivity in heart of Fischer 344 female rat after 60 min of intravenous administration; format: ADME, organism-based; conditions: in vivo, 1 h
Rattus norvegicus [4] = assay: Distribution of radioactivity in Thyroid of Fischer 344 female rat after 10 min of intravenous administration; format: ADME, organism-based; conditions: in vivo; method in brief: as §1
Rattus norvegicus [5] = assay: Distribution of radioactivity in Thyroid of Fischer 344 female rat after 60 min of intravenous administration; format: ADME, organism-based; conditions: in vivo, 1 h; method in brief: as §1
Rattus norvegicus [6] = assay: Distribution of radioactivity in kidneys of Fischer 344 female rat after 10 min of intravenous administration; format: ADME, organism-based, Kidney; conditions: in vivo; method in brief: as §1
Rattus norvegicus [7] = assay: Distribution of radioactivity in brain of Fischer 344 female rat after 10 min of intravenous administration; format: ADME, organism-based; conditions: in vivo; method in brief: as §1
Rattus norvegicus [8] = assay: Distribution of radioactivity in blood of Fischer 344 female rat after 30 min of intravenous administration; format: ADME, organism-based; conditions: in vivo, 0.5 h
Rattus norvegicus [9] = assay: Distribution of radioactivity in brain of Fischer 344 female rat after 2 min of intravenous administration; format: ADME, organism-based; conditions: in vivo; method in brief: as §1
Rattus norvegicus [10] = assay: Distribution of radioactivity in lungs of Fischer 344 female rat after 60 min of intravenous administration; format: ADME, organism-based, Lung; conditions: in vivo, 1 h
Method in brief: (§3)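 Female Fischer 344 rats, 10-12 weeks, 170-200 g, fed ad libitum. The labelled fatty acid was given in 6% bovine serum albumin via a lateral tail vein under ether anaesthesia. Rats were killed by CO2 anaesthesia and cervical fracture; organs were excised, rinsed, blotted, weighed and counted by Ge(Li) analyzer. Results are mean percent injected dose/g with range.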

Rattus norvegicus [11] = assay: Distribution of radioactivity in liver of Fischer 344 female rat after 6 hr of intravenous administration; format: ADME, organism-based; conditions: in vivo; method in brief: as §2
Rattus norvegicus [12] = assay: Distribution of radioactivity in liver of Fischer 344 female rat after 2 hr of intravenous administration; format: ADME, organism-based; conditions: in vivo; method in brief: as §1
Rattus norvegicus [13] = assay: Distribution of radioactivity in blood of Fischer 344 female rat after 4 days of intravenous administration; format: ADME, organism-based; conditions: in vivo, 96 h; method in brief: as §1
Rattus norvegicus [14] = assay: Distribution of radioactivity in liver of Fischer 344 female rat after 24 hr of intravenous administration; format: ADME, organism-based; conditions: in vivo; method in brief: as §2
Rattus norvegicus [15] = assay: Distribution of radioactivity in liver of Fischer 344 female rat after 30 min of intravenous administration; format: ADME, organism-based; conditions: in vivo, 0.5 h; method in brief: as §3
Rattus norvegicus [16] = assay: Distribution of radioactivity in liver of Fischer 344 female rat after 10 min of intravenous administration; format: ADME, organism-based; conditions: in vivo; method in brief: as §1
Rattus norvegicus [17] = assay: Distribution of radioactivity in lungs of Fischer 344 female rat after 10 min of intravenous administration; format: ADME, organism-based, Lung; conditions: in vivo; method in brief: as §2
Rattus norvegicus [18] = assay: Distribution of radioactivity in Thyroid of Fischer 344 female rat after 24 hr of intravenous administration; format: ADME, organism-based; conditions: in vivo; method in brief: as §1
Rattus norvegicus [19] = assay: Distribution of radioactivity in brain of Fischer 344 female rat after 6 hr of intravenous administration; format: ADME, organism-based; conditions: in vivo; method in brief: as §1
Rattus norvegicus [20] = assay: Distribution of radioactivity in Thyroid of Fischer 344 female rat after 6 hr of intravenous administration; format: ADME, organism-based; conditions: in vivo; method in brief: as §1
Rattus norvegicus [21] = assay: Distribution of radioactivity in liver of Fischer 344 female rat after 7 of days intravenous administration; format: ADME, organism-based; conditions: in vivo; method in brief: as §2
Rattus norvegicus [22] = assay: Distribution of radioactivity in lungs of Fischer 344 female rat after 4 days of intravenous administration; format: ADME, organism-based, Lung; conditions: in vivo, 96 h; method in brief: as §2
Rattus norvegicus [23] = assay: Distribution of radioactivity in kidneys of Fischer 344 female rat after 6 hr of intravenous administration; format: ADME, organism-based, Kidney; conditions: in vivo; method in brief: as §1
Rattus norvegicus [24] = assay: Distribution of radioactivity in heart of Fischer 344 female rat after 30 min of intravenous administration; format: ADME, organism-based; conditions: in vivo, 0.5 h
Rattus norvegicus [25] = assay: Distribution of radioactivity in blood of Fischer 344 female rat after 60 min of intravenous administration; format: ADME, organism-based; conditions: in vivo, 1 h
Rattus norvegicus [26] = assay: Distribution of radioactivity in heart of Fischer 344 female rat after 24 hr of intravenous administration; format: ADME, organism-based; conditions: in vivo; method in brief: as §1
Rattus norvegicus [27] = assay: Distribution of radioactivity in brain of Fischer 344 female rat after 4 days of intravenous administration; format: ADME, organism-based; conditions: in vivo, 96 h; method in brief: as §1
Rattus norvegicus [28] = assay: Distribution of radioactivity in Thyroid of Fischer 344 female rat after 30 min of intravenous administration; format: ADME, organism-based; conditions: in vivo, 0.5 h; method in brief: as §1
Rattus norvegicus [29] = assay: Distribution of radioactivity in lungs of Fischer 344 female rat after 24 hr of intravenous administration; format: ADME, organism-based, Lung; conditions: in vivo; method in brief: as §2
Rattus norvegicus [30] = assay: Distribution of radioactivity in lungs of Fischer 344 female rat after 7 days of intravenous administration; format: ADME, organism-based, Lung; conditions: in vivo, 168 h; method in brief: as §2
Rattus norvegicus [31] = assay: Distribution of radioactivity in blood of Fischer 344 female rat after 2 hr of intravenous administration; format: ADME, organism-based; conditions: in vivo; method in brief: as §1
Rattus norvegicus [32] = assay: Distribution of radioactivity in Thyroid of Fischer 344 female rat after 2 hr of intravenous administration; format: ADME, organism-based; conditions: in vivo; method in brief: as §1

O=C(O)CCCCCCCC[Te]CCCCCCCC[131I]
Distribution of radioactivity (Rattus norvegicus [1]): 2.39 dose g-1 | Distribution of radioactivity (Rattus norvegicus [2]): 0.02 dose g-1 | Distribution of radioactivity (Rattus norvegicus [3]): 1.86 dose g-1 | Distribution of radioactivity (Rattus norvegicus [4]): 12.1 dose g-1 | Distribution of radioactivity (Rattus norvegicus [5]): 74.7 dose g-1 | Distribution of radioactivity (Rattus norvegicus [6]): 1.14 dose g-1 | Distribution of radioactivity (Rattus norvegicus [7]): 0.11 dose g-1 | Distribution of radioactivity (Rattus norvegicus [8]): 0.72 dose g-1 | Distribution of radioactivity (Rattus norvegicus [9]): 0.17 dose g-1 | Distribution of radioactivity (Rattus norvegicus [10]): 0.75 dose g-1 | Distribution of radioactivity (Rattus norvegicus [11]): 0.51 dose g-1 | Distribution of radioactivity (Rattus norvegicus [12]): 1.02 dose g-1 | Distribution of radioactivity (Rattus norvegicus [13]): 0.02 dose g-1 | Distribution of radioactivity (Rattus norvegicus [14]): 0.13 dose g-1 | Distribution of radioactivity (Rattus norvegicus [15]): 1.75 dose g-1 | Distribution of radioactivity (Rattus norvegicus [16]): 3.23 dose g-1 | Distribution of radioactivity (Rattus norvegicus [17]): 1.11 dose g-1 | Distribution of radioactivity (Rattus norvegicus [18]): 475 dose g-1 | Distribution of radioactivity (Rattus norvegicus [19]): 0.03 dose g-1 | Distribution of radioactivity (Rattus norvegicus [20]): 184 dose g-1 | Distribution of radioactivity (Rattus norvegicus [21]): 0.014 dose g-1 | Distribution of radioactivity (Rattus norvegicus [22]): 0.06 dose g-1 | Distribution of radioactivity (Rattus norvegicus [23]): 0.36 dose g-1 | Distribution of radioactivity (Rattus norvegicus [24]): 1.78 dose g-1 | Distribution of radioactivity (Rattus norvegicus [25]): 0.64 dose g-1 | Distribution of radioactivity (Rattus norvegicus [26]): 0.11 dose g-1 | Distribution of radioactivity (Rattus norvegicus [27]): < 0.007 dose g-1 | Distribution of radioactivity (Rattus norvegicus [28]): 41.9 dose g-1 | Distribution of radioactivity (Rattus norvegicus [29]): 0.18 dose g-1 | Distribution of radioactivity (Rattus norvegicus [30]): 0.031 dose g-1 | Distribution of radioactivity (Rattus norvegicus [31]): 0.61 dose g-1 | Distribution of radioactivity (Rattus norvegicus [32]): 166 dose g-1
